Series [1] addresses T1, Class 1 histone deacetylase (Homo sapiens, UniProt Q13547+O15379+Q92769+Q9BY41). Description: Inhibition of Class 1 HDAC in VSV-G-pseudotyped HIV infected human 2C4 cell Jurkat model assessed as reactivation of HIV latency in presence of 5% NHS by fluorescent reporter gene assay. A digest of the protocol:
(§1)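 Latently infected Jurkat 2C4 cells (HIV latency model) were tested for reactivation of silenced provirus in parallel at two normal human serum levels: 0.1% and 5%. The paired runs gauge the potency shift from plasma protein binding.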
Background: A reporter such as luciferase makes a cellular process visible.

The target of series [2] is T1, Class 1 histone deacetylase. Description: Inhibition of Class 1 HDAC in VSV-G-pseudotyped HIV infected human 2C4 cell Jurkat model assessed as reactivation of HIV latency in presence of 0.1% NHS by fluorescent reporter gene assay. A digest of the protocol: as §1
The next series deals with T2, Histone deacetylase 8 (Homo sapiens, UniProt Q9BY41).
T2 sequence (Q9BY41 whole entry): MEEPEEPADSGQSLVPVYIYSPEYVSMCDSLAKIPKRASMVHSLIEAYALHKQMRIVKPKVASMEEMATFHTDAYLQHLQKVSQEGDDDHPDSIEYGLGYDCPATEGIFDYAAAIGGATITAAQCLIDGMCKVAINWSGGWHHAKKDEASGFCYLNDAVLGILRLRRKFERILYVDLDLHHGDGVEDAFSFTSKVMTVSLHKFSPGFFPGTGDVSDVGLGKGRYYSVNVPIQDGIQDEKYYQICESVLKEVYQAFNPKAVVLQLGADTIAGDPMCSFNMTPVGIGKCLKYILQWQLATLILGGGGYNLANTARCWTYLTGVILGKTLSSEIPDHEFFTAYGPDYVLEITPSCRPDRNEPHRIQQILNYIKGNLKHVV
In words: Inhibition of HDAC8 (unknown origin).

The target in series [3] is T3, Protein deacetylase HDAC6 (Homo sapiens, UniProt Q9UBN7).
T3 sequence (Q9UBN7 whole entry): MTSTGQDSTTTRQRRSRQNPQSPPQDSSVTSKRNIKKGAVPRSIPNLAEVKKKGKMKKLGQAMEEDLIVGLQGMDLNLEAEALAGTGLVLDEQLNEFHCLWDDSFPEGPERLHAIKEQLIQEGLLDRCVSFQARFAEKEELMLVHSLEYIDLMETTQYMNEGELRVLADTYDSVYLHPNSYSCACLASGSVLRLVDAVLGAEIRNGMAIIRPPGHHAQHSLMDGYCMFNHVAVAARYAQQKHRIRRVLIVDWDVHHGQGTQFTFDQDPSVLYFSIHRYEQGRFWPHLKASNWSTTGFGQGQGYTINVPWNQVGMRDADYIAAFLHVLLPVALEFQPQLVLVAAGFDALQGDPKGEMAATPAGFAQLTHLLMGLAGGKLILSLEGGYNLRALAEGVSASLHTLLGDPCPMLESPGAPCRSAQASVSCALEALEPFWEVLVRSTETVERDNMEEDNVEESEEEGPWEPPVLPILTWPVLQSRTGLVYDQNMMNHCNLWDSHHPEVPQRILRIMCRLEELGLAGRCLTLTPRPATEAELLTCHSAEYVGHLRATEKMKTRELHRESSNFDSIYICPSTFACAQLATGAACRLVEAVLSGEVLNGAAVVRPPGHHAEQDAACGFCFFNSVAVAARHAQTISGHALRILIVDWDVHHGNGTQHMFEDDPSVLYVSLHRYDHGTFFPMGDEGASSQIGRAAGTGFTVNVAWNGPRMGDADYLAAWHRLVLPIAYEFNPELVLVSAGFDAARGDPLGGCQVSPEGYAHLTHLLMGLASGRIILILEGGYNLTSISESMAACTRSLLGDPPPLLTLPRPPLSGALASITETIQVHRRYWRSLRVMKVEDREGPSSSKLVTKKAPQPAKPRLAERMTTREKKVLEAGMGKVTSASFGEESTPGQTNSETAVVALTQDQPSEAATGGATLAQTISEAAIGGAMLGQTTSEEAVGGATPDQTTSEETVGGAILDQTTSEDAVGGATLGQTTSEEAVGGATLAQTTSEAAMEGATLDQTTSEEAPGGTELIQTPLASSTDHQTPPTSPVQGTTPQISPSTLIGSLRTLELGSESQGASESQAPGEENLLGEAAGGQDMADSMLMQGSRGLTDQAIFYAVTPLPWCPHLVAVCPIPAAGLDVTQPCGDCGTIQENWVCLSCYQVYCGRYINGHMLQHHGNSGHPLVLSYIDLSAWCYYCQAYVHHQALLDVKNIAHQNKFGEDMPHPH
In words: Inhibition of HDAC6 (unknown origin).

A further series concerns the target Histone deacetylase 2 (Homo sapiens, UniProt Q92769). In words: Inhibition of HDAC2 (unknown origin).
In the next series the target is Histone deacetylase 3 (Homo sapiens, UniProt O15379). In words: Inhibition of HDAC3 (unknown origin).
The target of the next series is Histone deacetylase 1 (Homo sapiens, UniProt Q13547). Description: Inhibition of HDAC1 (unknown origin).
Series [4] in a line: Apparent permeability of the compound. The class given is ADME. The note with it: not told.
The nature of series [5]: Oral bioavailability in Wistar Han rat at 10 mg/kg. In kind it is ADME, organism-based. The following applies: in vivo.
The nature of series [6]: Half life in Wistar Han rat at 2 mg/kg, iv or 10 mg/kg, po. The class given is ADME, organism-based. The note with it: in vivo.
A short description of series [7]: Unbound volume of distribution in Wistar Han rat at 2 mg/kg, iv or 10 mg/kg, po. In kind it is ADME, organism-based. The note with it: in vivo.
The nature of series [8]: Unbound clearance in Wistar Han rat at 2 mg/kg, iv or 10 mg/kg, po. In kind it is ADME, organism-based. The following applies: in vivo.

Chain of Histone deacetylase 2 (Q92769 whole entry): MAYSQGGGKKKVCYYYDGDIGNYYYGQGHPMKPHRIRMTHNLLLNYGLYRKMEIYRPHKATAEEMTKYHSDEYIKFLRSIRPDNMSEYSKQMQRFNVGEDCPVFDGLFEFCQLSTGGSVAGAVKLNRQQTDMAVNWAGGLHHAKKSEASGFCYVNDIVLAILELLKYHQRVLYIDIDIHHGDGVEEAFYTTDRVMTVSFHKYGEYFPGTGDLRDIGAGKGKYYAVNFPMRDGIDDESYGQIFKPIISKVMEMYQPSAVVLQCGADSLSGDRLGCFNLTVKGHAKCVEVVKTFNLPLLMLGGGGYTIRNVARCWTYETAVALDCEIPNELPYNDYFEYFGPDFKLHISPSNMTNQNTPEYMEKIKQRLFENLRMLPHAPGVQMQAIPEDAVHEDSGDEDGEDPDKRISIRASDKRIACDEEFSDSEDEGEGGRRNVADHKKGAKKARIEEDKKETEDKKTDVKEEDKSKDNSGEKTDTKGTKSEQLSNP
Chain of Histone deacetylase 3 (O15379 whole entry): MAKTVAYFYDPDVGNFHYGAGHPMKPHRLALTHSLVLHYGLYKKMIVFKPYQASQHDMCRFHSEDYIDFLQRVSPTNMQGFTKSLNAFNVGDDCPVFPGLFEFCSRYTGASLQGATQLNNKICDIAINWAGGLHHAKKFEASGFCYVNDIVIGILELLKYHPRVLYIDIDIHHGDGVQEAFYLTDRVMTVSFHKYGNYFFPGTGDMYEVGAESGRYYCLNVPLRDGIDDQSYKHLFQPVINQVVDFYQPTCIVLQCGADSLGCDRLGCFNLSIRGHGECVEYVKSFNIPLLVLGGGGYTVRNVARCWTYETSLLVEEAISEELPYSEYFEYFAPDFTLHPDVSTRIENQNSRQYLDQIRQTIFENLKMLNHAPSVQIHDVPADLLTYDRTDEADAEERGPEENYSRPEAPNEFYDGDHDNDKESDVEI
Chain of Histone deacetylase 1 (Q13547 whole entry): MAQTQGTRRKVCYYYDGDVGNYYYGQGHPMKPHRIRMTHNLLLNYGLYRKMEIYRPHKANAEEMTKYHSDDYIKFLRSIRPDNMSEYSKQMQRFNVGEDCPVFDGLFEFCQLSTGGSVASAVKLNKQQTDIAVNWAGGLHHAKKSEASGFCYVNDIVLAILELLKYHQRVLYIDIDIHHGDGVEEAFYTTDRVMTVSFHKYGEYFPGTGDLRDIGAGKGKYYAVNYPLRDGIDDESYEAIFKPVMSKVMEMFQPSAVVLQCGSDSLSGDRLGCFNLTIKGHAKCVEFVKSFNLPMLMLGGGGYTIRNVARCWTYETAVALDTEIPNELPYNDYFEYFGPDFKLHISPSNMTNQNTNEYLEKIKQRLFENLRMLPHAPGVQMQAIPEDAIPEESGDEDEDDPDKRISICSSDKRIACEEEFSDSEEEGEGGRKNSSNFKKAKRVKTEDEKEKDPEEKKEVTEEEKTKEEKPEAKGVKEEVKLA

`CCC(=O)CCCCCC(NC(=O)c1cncs1)c1[nH]c(-c2ccccc2)nc1C(=O)NCCN(C)C` (stereo unspecified): the EC50 in [1] worked out at 853 nM; in series [2], 1142 nM. Moreover, the IC50 on Histone deacetylase 8 was 5340 nM; in series [3], over 45000 nM; against Histone deacetylase 2 it was 53.1 nM; against Histone deacetylase 3, 4.5 nM; at Histone deacetylase 1, 13.5 nM.

For `CCC(=O)CCCCC[C@H](NC(=O)C1CN(C)C1)c1[nH]c(-c2ccccc2)nc1C(N)=O`, in [4], the Papp worked out at 1.1 ×10⁻⁶ cm/s. Also, the bioavailability in [5] is 0%. Moreover, in series [6], the half-life is 6.4 h. In series [7], this compound displayed a Vdu of 45 L/kg. In [8], this compound came in with a CL free of 166 mL/min/kg. Also, the values for the EC50 in [1] and in series [2] were 269 nM and 294 nM, respectively. In addition, the IC50 at Histone deacetylase 8 is 5420 nM; in [3] it was 9830 nM; on Histone deacetylase 2, 18.1 nM; on Histone deacetylase 3 it was 2.5 nM; against Histone deacetylase 1, 1.9 nM.

`CCC(=O)CCCCCC(NC(=O)c1cncs1)c1[nH]c(-c2ccccc2)nc1C(=O)NC` (stereo unspecified): the concentration for a half-maximal effect (EC50) in series [1] came out at 1804 nM; in series [2], 570 nM. Also, the IC50 is 7470 nM against Histone deacetylase 8; 29200 nM in series [3]; 91.4 nM against Histone deacetylase 2; 4.7 nM at Histone deacetylase 3; 27.6 nM on Histone deacetylase 1.

`CCC(=O)CCCCC[C@H](NC(=O)[C@H]1CC12CCN(C)CC2)c1[nH]c(-c2ccc(F)cc2)nc1C#N`: the Papp in series [4] came to 1.7 ×10⁻⁶ cm/s. In series [5], the bioavailability was 1%. Also, the half-life in series [6] was 4 h. The compound further came in with a Vdu in series [7] of 40 L/kg. Besides, the CL free in series [8] worked out at 244 mL/min/kg. In addition, the EC50 in series [1] was determined as 409 nM; in series [2] it was 233 nM. On Histone deacetylase 1, the IC50 is 3.8 nM.

As for `CCC(=O)CCCCCC(NC(=O)c1cncs1)c1[nH]c(-c2ccccc2)nc1C(=O)N1CCOCC1` (stereo unspecified), the EC50 in series [1] was determined as 3771 nM; in series [2] it was 2729 nM. In addition, the IC50 at Histone deacetylase 8 was 16800 nM; in series [3], 19000 nM; against Histone deacetylase 2, 159 nM; against Histone deacetylase 3 it was 19.1 nM; at Histone deacetylase 1, 43.6 nM.

Usually EC50 stands for the midpoint of the concentration-response curve. By IC50 is commonly meant the concentration that inhibits the measured activity by half. The low end stands for inhibition by little substance, the high end for a need for much substance. What is called Papp is the rate of passage across a membrane or cell layer, normalised by area and donor concentration. By bioavailability is commonly meant dose-corrected exposure relative to a reference, in per cent. A higher bioavailability goes with good availability. In general, half-life refers to the time needed for the level to fall by half in the phase considered. Lower therefore signals fast loss.

The record behind these values is ChEMBL document CHEMBL4665726, “Development of a selective HDAC inhibitor aimed at reactivating the HIV latent reservoir” (Bioorg Med Chem Lett, 2020).
